Active and inactive are the calls of the source. No cut-off for these calls is given here.
What was measured:
[1] = molecular target: T1, NAD-dependent protein deacetylase sirtuin-1 (Homo sapiens, UniProt Q96EB6); test: Inhibition of human SIRT1 deacetylation activity using H3K9Ac as substrate preincubated for 15 mins in presence of NAD+ followed by substrate addition by HPLC analysis
T1 sequence (Q96EB6 whole entry): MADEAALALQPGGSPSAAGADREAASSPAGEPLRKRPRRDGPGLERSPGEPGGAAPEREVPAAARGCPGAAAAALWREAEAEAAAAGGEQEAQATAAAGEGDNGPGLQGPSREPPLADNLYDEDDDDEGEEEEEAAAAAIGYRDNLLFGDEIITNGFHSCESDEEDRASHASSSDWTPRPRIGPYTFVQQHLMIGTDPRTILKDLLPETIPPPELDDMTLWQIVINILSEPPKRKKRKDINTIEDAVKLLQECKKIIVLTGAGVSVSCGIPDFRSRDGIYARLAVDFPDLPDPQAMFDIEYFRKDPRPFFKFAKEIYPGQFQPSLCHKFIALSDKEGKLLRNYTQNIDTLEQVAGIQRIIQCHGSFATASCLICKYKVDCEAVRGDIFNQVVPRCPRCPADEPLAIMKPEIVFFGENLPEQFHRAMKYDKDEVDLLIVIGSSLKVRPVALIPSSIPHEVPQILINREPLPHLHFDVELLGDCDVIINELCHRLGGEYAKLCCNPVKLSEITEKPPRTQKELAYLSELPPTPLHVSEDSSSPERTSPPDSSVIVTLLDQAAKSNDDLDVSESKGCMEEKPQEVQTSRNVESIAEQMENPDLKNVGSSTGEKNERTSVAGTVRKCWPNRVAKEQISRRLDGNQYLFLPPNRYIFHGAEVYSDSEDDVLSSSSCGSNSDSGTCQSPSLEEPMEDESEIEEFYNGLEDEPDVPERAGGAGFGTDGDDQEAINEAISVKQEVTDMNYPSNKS
Outline: (§1)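 In vitro sirtuin reaction mixture with compound at a range of concentrations. Compound was preincubated with NAD+ and the enzyme before the substrate peptide was added. IC50 taken from the concentration series.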

[2] = molecular target: T2, NAD-dependent protein deacetylase sirtuin-2 (Homo sapiens, UniProt Q8IXJ6); test: Inhibition of human SIRT2 deacetylation activity using H3K9Ac as substrate in presence of NAD+ by HPLC analysis
T2 sequence (Q8IXJ6 whole entry): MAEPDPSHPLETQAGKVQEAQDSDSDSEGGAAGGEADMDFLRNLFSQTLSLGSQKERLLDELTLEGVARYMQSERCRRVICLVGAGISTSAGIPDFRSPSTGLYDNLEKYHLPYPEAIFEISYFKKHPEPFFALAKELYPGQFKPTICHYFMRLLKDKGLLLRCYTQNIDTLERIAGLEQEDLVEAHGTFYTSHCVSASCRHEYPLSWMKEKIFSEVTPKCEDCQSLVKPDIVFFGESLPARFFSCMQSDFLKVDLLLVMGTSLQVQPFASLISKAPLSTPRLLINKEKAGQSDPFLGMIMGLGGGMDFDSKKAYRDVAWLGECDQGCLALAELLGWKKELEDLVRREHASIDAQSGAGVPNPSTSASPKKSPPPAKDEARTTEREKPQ

[3] = molecular target: NAD-dependent protein deacylase sirtuin-5, mitochondrial (Homo sapiens, UniProt Q9NXA8); test: Inhibition of human SIRT5 deacetylation activity using H3K9Ac as substrate preincubated for 15 mins in presence of NAD+ followed by substrate addition by HPLC analysis; outline: as §1
Chain of NAD-dependent protein deacylase sirtuin-5, mitochondrial (Q9NXA8 whole entry): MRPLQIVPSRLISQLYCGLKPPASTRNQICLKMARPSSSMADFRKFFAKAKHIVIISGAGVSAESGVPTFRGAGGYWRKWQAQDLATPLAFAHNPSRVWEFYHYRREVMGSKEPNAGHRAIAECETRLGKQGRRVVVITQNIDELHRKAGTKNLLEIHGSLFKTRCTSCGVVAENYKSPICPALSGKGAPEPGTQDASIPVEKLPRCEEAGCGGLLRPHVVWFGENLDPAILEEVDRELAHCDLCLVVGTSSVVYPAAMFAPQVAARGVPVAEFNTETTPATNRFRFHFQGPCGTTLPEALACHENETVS

[4] = molecular target: T3, Protein cereblon/NAD-dependent protein deacetylase sirtuin-1 (Homo sapiens) (UniProt Q96EB6+Q96SW2); test: Protac activity at CRBN/SIRT1 in human MCF7 cells assessed as SIRT1 degradation at 5 to 10 uM after 48 hrs by immunoblot analysis; assay type: cell-based; settings: dose microM 5-10, time 48.0 hrs
T3 sequence (Q96SW2 whole entry, looked up, one chain of several): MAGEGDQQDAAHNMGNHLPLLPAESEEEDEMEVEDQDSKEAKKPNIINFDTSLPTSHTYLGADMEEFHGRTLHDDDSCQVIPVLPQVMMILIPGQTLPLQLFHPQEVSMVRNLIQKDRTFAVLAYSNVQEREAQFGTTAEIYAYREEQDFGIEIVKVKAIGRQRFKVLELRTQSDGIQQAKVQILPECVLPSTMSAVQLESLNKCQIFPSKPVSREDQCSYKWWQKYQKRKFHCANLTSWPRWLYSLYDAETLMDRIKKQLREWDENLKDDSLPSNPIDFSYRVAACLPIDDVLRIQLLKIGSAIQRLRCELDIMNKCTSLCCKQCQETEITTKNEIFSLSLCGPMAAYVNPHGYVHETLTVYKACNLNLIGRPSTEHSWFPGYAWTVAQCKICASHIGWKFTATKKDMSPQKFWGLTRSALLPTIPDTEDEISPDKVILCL
Outline: (§2)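 MCF7 or BT-549 cells exposed to inhibitor at the indicated concentrations for 48 h; SIRT1, SIRT2 and SIRT3 levels read by immunoblot.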

[5] = molecular target: T3, Protein cereblon/NAD-dependent protein deacetylase sirtuin-1 (Homo sapiens); test: Protac activity at CRBN/SIRT1 in human BT549 cells assessed as SIRT1 degradation at 5 to 10 uM after 48 hrs by immunoblot analysis; assay type: cell-based; settings: BT-549, dose microM 5-10, time 48.0 hrs; outline: as §2
[6] = molecular target: T4, Protein cereblon/NAD-dependent protein deacetylase sirtuin-2 (Homo sapiens) (UniProt Q8IXJ6+Q96SW2); test: Protac activity at CRBN/SIRT2 in human MCF7 cells assessed as SIRT2 degradation at 5 to 10 uM after 48 hrs by immunoblot analysis; assay type: cell-based; settings: dose microM 5-10, time 48.0 hrs
T4 sequence (Q96SW2 whole entry, looked up, one chain of several): as above
Outline: (§3)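 Cells exposed to compound at the indicated concentrations for 48 h. SIRT1, SIRT2 and SIRT3 levels were read by immunoblot.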

[7] = molecular target: T4, Protein cereblon/NAD-dependent protein deacetylase sirtuin-2 (Homo sapiens); test: Protac activity at CRBN/SIRT2 in human BT549 cells assessed as SIRT2 degradation at 5 to 10 uM after 48 hrs by immunoblot analysis; assay type: cell-based; settings: BT-549, dose microM 5-10, time 48.0 hrs; outline: as §3
[8] = molecular target: T5, Protein cereblon/NAD-dependent protein deacetylase sirtuin-3, mitochondrial (Homo sapiens) (UniProt Q9NTG7+Q96SW2); test: Protac activity at CRBN/SIRT3 in human BT549 cells assessed as SIRT3 degradation at 5 to 10 uM after 48 hrs by immunoblot analysis; assay type: cell-based; settings: BT-549, dose microM 5-10, time 48.0 hrs; outline: as §2
T5 sequence (Q96SW2 whole entry, looked up): as the sequence (Q96SW2 whole entry, looked up, one chain of several) above
T5 sequence (Q9NTG7 whole entry, looked up): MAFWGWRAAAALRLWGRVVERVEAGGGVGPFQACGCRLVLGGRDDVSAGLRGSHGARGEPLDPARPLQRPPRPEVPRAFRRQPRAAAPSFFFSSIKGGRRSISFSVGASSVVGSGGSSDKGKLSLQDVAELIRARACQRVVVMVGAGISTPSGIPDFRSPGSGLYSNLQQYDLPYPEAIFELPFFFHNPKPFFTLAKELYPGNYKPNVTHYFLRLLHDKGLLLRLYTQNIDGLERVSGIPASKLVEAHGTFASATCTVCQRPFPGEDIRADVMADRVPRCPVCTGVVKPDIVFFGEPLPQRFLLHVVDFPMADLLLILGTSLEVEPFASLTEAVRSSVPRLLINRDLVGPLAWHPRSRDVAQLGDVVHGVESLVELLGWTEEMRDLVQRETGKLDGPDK

[9] = molecular target: T4, Protein cereblon/NAD-dependent protein deacetylase sirtuin-2 (Homo sapiens); test: Protac activity at CRBN/SIRT2 in human MDA-MB-231 cells assessed as SIRT2 degradation after 48 hrs by immunoblot analysis; assay type: cell-based
Outline: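 In MDA-MB-231 and MDA-MB-468 cells, SIRT2 was assessed by immunoblot after compound treatment.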

[10] = molecular target: T4, Protein cereblon/NAD-dependent protein deacetylase sirtuin-2 (Homo sapiens); test: Protac activity at CRBN/SIRT2 in human MCF7 cells assessed as SIRT2 degradation at 10 uM by immunoblot analysis; assay type: cell-based; settings: TDE = time-dependent effect
Outline: (§4)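 MCF7 cells treated at a fixed concentration (10 or 25 μM) and harvested at several incubation times; SIRT2 level read by immunoblot.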

[11] = molecular target: T4, Protein cereblon/NAD-dependent protein deacetylase sirtuin-2 (Homo sapiens); test: Protac activity at CRBN/SIRT2 in human MCF7 cells assessed as SIRT2 degradation at 25 uM by immunoblot analysis; assay type: cell-based; outline: as §4
[12] = molecular target: T4, Protein cereblon/NAD-dependent protein deacetylase sirtuin-2 (Homo sapiens); test: Protac activity at CRBN/SIRT2 in human MCF7 cells assessed as inhibition of SIRT2 deacetylation by measuring increase in acetylated-alpha tubulin level at 5 uM measured after 12 hrs by DAPI staining based immunofluorescence microscopic analysis; assay type: cell-based
Outline: (§5)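 MCF7 cells treated for 12 h with 5 or 10 μM, DMSO as control. Acetyl-α-tubulin (K40) was imaged by immunofluorescence, and fluorescence intensity was quantified and normalized to vehicle.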

[13] = molecular target: T4, Protein cereblon/NAD-dependent protein deacetylase sirtuin-2 (Homo sapiens); test: Protac activity at CRBN/SIRT2 in human MCF7 cells assessed as inhibition of SIRT2 deacetylation by measuring increase in acetylated-alpha tubulin level at 10 uM measured after 12 hrs by DAPI staining based immunofluorescence microscopic analysis; assay type: cell-based; outline: as §5
MCF7 = test: Cytotoxicity against human MCF7 cells assessed as reduction in cell viability after 72 hrs; assay type: functional, cell-based
Outline: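 Cells incubated with compound or thalidomide for 72 h; cell viability read out at the end of exposure.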

[14] = molecular target: T5, Protein cereblon/NAD-dependent protein deacetylase sirtuin-3, mitochondrial (Homo sapiens); test: Protac activity at CRBN/SIRT3 in human HEK293T cells assessed as abundance ratio at 5 uM incubated for 16 hrs by TMT global proteomics assay relative to DMSO; assay type: cell-based; settings: HEK-293T
Outline: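 HEK 293T cells given 5 μM compound for 16 h. Global proteomics used Tandem Mass Tag labelling, and each sirtuin's abundance is given as a ratio of treated to DMSO-treated cells.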

## CCCCCCCCCCCCCC(=S)NCCCC[C@H](NC(=O)CCOCCOCCOCCOCCNc1cccc2c1C(=O)N(C1CCC(=O)NC1=O)C2=O)C(=O)Nc1ccccc1 (stereo not given in full)
[1]
  IC50: 41 µM
[2]
  IC50: 0.093 µM
[3]
  IC50: > 83 µM
[4]
  Activity: inactive
[5]
  Activity: inactive
[6]
  Activity: Active
[7]
  Activity: Active
[8]
  Activity: inactive
[9]
  Activity: Active
[10]
  Activity: Tde
[11]
  Activity: inactive
[12]
  Activity: Active
[13]
  Activity: Active
MCF7
  Activity: Active
[14]
  Activity: inactive
